Source: ChEMBL document CHEMBL3808356, “Dihydrochelerythrine and its derivatives: Synthesis and their application as potential G-quadruplex DNA stabilizing agents” (Bioorg Med Chem, 2016)
The source made the active and inactive calls. The calls are words filed in the database; no cut-off is given here.

Experiments:
[1] = Antiproliferative activity against human HCT116 cells assessed as reduction in cell viability at 15 uM after 72 hrs by MTT assay relative to control; assay type: functional, HCT-116
Outline: (§1)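 Human cancer lines from ATCC, cultured per supplier instructions; ~5000 cells/well seeded 24 h before treatment at 37 °C, CO2. Exposed to vehicle (0.5% DMSO) or serially diluted compound (0.1 to 15 or 20 µM) for 72 h at 37 °C. MTT 100 µg added, 4 h at 37 °C; formazan dissolved in DMSO, absorbance 570 nm. Percent inhibition vs vehicle wells; triplicate, mean ± SEM.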

MDA-MB-231 [2] = test: Antiproliferative activity against human MDA-MB-231 cells assessed as reduction in cell viability at 15 uM after 72 hrs by MTT assay relative to control; assay type: functional; outline: as §1
[3] = Binding affinity to c-Kit1 G-quadruplex DNA (unknown origin) assessed as stabilization of preformed parallel topology up to 5 molar equivalents by circular dichroism spectroscopic analysis in absence of metal ion
Outline: (§2)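 CD titration of promoter quadruplex DNA (12.5 µM strand) in 50 mM Tris-HCl pH 7.2, no added monovalent cations. Ligand from 5 mM DMSO stock added stepwise by molar equivalents. Spectra 220–320 nm, 1 mm path, 25 °C, 100 nm/min, 2 s response, average of 3 scans. Ellipticity change at ~260 nm (positive) and ~240 nm (negative) followed.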

[4] = Binding affinity to c-myc G-quadruplex DNA (unknown origin) assessed as stabilization of preformed parallel topology at 1 to 6 molar equivalents by circular dichroism spectroscopic analysis in absence of metal ion; outline: as §2
[5] = Binding affinity to c-myc G-quadruplex DNA (unknown origin) assessed as change in melting temperature at 50 uM by circular dichroism spectroscopic analysis
Outline: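 CD melting: c-MYC DNA 10 µM strand in 10 mM lithium cacodylate pH 7.2, 1 mM KCl, 99 mM LiCl. Annealed 95 °C 5 min, cooled slowly to room temperature, then 5 equiv ligand (50 µM) added and incubated overnight. Ellipticity at 263 nm, 20–95 °C at 1 °C/min. Sigmoidal Boltzmann fit; ΔTm = Tm(DNA+ligand) − Tm(DNA).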

[6] = Binding affinity to telomeric DNA (unknown origin) assessed as change in melting temperature at 50 uM by circular dichroism spectroscopic analysis in presence of K+ ion
Outline: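 CD melting: telomeric DNA 10 µM in 10 mM lithium cacodylate pH 7.2 with 10 mM KCl, 90 mM LiCl, plus ligand. Ellipticity followed against temperature; ΔTm taken as Tm with ligand minus Tm of DNA alone.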

HeLa = test: Antiproliferative activity against human HeLa cells at 0.1 to 20 uM after 72 hrs by MTT assay; assay type: functional, cell-based; outline: as §1
A549 = test: Antiproliferative activity against human A549 cells at 0.1 to 20 uM after 72 hrs by MTT assay; assay type: functional, cell-based; outline: as §1
PC-3 = test: Antiproliferative activity against human PC3 cells at 0.1 to 20 uM after 72 hrs by MTT assay; assay type: functional, cell-based; outline: as §1
A-431 [7] = test: Antiproliferative activity against human A431 cells assessed as reduction in cell viability at 15 uM after 72 hrs by MTT assay relative to control; assay type: functional, cell-based; outline: as §1
[8] = Binding affinity to c-myc G-quadruplex DNA (unknown origin) by UV-visible absorption spectroscopic analysis
Outline: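 UV–vis titration, 225–600 nm, 10 mm cuvette. Ligand at 30 µM in 100 mM KCl, 10 mM lithium cacodylate pH 7.2 was titrated to saturation with c-MYC DNA pre-annealed in the same buffer (95 °C 5 min, slow cooling). Binding constant from a half-reciprocal fit; mean of 3 independent experiments.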

[9] = Binding affinity to c-myc G-quadruplex DNA (unknown origin) incubated for 30 mins by Taq DNA polymerase stop assay
Outline: (§3)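 Taq polymerase stop assay. 32P-labelled primer plus 50 nM cold primer annealed to 100 nM template carrying c-MYC quadruplex or mutated c-MYC sequence. Ligand 0–80 µM, 30 min at room temperature, then 0.5 U Taq, 55 °C for 30 min. Products run on 15% denaturing PAGE and phosphorimaged. Normalised % stop product plotted against ligand concentration; IC50 is 50% stop. Two independent experiments.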

[10] = Binding affinity to c-myc G-quadruplex DNA (unknown origin) assessed as stabilization of preformed parallel topology up to 5 molar equivalents by circular dichroism spectroscopic analysis in absence of metal ion
Outline: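 Ligand added from a 5 mM DMSO stock up to 5 equiv. Scanned 220–320 nm, 1.0 mm cuvette, 100 nm/min, 25 °C. Each spectrum is the average of 3 scans.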

[11] = Binding affinity to c-Kit1 G-quadruplex DNA (unknown origin) assessed as change in melting temperature at 50 uM by circular dichroism spectroscopic analysis
Outline: (§4)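 CD melting of 10 µM DNA strand in 10 mM lithium cacodylate pH 7.2 with 90 mM LiCl and 10 mM KCl (c-KIT1 and duplex). c-KIT1 annealed at 95 °C for 5 min, slowly cooled, then given 5 equiv ligand (50 µM) overnight. Ellipticity read at 263 nm, 1 °C/min from 15–95 °C for c-KIT1. Sigmoidal Boltzmann fit. ΔTm = Tm(DNA+ligand) − Tm(DNA).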

[12] = Binding affinity to duplex DNA (unknown origin) assessed as change in melting temperature at 50 uM by circular dichroism spectroscopic analysis; outline: as §4
[13] = Binding affinity to c-myc DNA mutant (unknown origin) up to 80 uM incubated for 30 mins by Taq DNA polymerase stop assay; outline: as §3
[14] = (§5) Antiproliferative activity against human HCT116 cells assessed as reduction in cell viability at 20 uM after 72 hrs by MTT assay relative to control; assay type: functional; details: HCT-116, 72 h; outline: as §1
MDA-MB-231 [15] = test: Antiproliferative activity against human MDA-MB-231 cells assessed as reduction in cell viability at 20 uM after 72 hrs by MTT assay relative to control; assay type: functional; details: MDA-MB-231, 72 h; outline: as §1
A-431 [16] = test: Antiproliferative activity against human A431 cells assessed as reduction in cell viability at 20 uM after 72 hrs by MTT assay relative to control; assay type: functional; details: A-431, 72 h; outline: as §1
HCT-116 = test: as §5; assay type: functional; outline: as §1

Row | Compound | Activity [3] | ΔTm [5] | Activity (HeLa) | Activity (A549) | Activity (PC-3) | inhibition (A-431 [7]) | inhibition at 20 µM (MDA-MB-231 [15]) | inhibition at 20 µM (A-431 [16]) | further results
1 | COc1ccc2c(c1OC)C(CC(C)=O)N(C)c1c-2ccc2cc3c(cc12)OCO3 (racemic) [listing 1 of 2 here] | – | – | – | – | – | – | – | – | inhibition at 15 µM ([1]; Homo sapiens, HCT-116, 72 h): 28.7%; inhibition at 15 µM (MDA-MB-231 [2]; Homo sapiens, MDA-MB-231, 72 h): 16.1%
2 | COc1ccc2c(c1OC)C(CC(C)=O)N(C)c1c-2ccc2cc3c(cc12)OCO3 (racemic) [listing 2 of 2 here] | inactive | 2.6 °C | inactive | inactive | inactive | inactive | – | – | Activity [4]: Active; ΔTm [6]: 1 °C
3 | COc1ccc2c(c1OC)C(CC(C)=O)N(C)c1c-2ccc2cc3c(cc12)OCO3 (single isomer, unassigned; (+)) [listing 1 of 2 here] | – | – | – | – | – | – | – | – | inhibition (INH) [1]: 47.84%; inhibition (INH) (MDA-MB-231 [2]): 24.3%
4 | COc1ccc2c(c1OC)C(CC(C)=O)N(C)c1c-2ccc2cc3c(cc12)OCO3 (single isomer, unassigned; (+)) [listing 2 of 2 here] | – | – | inactive | inactive | inactive | inactive | – | – | –
5 | COc1ccc2c(c1OC)C(CC(C)=O)N(C)c1c-2ccc2cc3c(cc12)OCO3 (stereo in doubt) [listing 1 of 2 here] | – | – | – | – | – | – | – | – | inhibition (INH) [1]: 36.88%; inhibition (INH) (MDA-MB-231 [2]): 20.81%
6 | COc1ccc2c(c1OC)C(CC(C)=O)N(C)c1c-2ccc2cc3c(cc12)OCO3 (stereo in doubt) [listing 2 of 2 here] | – | – | inactive | inactive | inactive | inactive | – | – | –
7 | COc1ccc2c(c[n+](C)c3c4cc5c(cc4ccc23)OCO5)c1OC [CHELERYTHRINE] | Active | 19.6 °C | – | – | – | – | 100% | 100% | K [8]: 7.35 ×10⁵ /M; Activity [9]: Dose-dependent effect; IC50 [9]: 6.6 µM; Activity [10]: Active; ΔTm [11]: 24.3 °C; ΔTm [12]: 0.1 °C; Activity [13]: inactive; inhibition at 20 µM [14]: 100%
8 | COc1ccc2c(c1OC)CN(C)c1c-2ccc2cc3c(cc12)OCO3 [DIHYDROCHELERYTHRINE] | Active | 24 °C | inactive | inactive | inactive | – | 8.65% | 30.4% | K [8]: 5.5 ×10⁵ /M; Activity [9]: Dose-dependent effect; IC50 [9]: 5.8 µM; Activity [10]: Active; ΔTm [11]: 17.6 °C; ΔTm [12]: -1 °C; Activity [13]: inactive; inhibition (HCT-116): inactive
9 | COc1cccc2c1C(=O)c1c(O)c3c(c(O)c1C2=O)C[C@@](O)(C(=O)CO)C[C@@H]3O[C@H]1C[C@H](N)[C@H](O)[C@H](C)O1 [DOXORUBICIN] | – | – | – | – | – | – | 92.7% | 98.1% | inhibition at 20 µM [14]: 98%
